Hits are enriched below; roughly 2.3% of the tested compounds scored in any of these assays.
MT stabilizer: microtubule stabilizers in HeLa cells, primary screen, imaging, high-content imaging; HeLa tubulin immunostaining HCS, 24 h; share of cells brighter than vehicle mean+2SD; % tubulin-high responders, % at 10 µM; hit rate 0.83% among 200,000; AID 2205, 2009;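 active means plate Z-score above 3 for both tubulin-high and condensed-nucleus cell shares, with cell loss under 80%, at 10 µM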;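 further: anti alpha tubulin signal scored within the nucleus-defined area of each cell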
Autophagy HCS: autophagy modulators in MEF cells, primary screen, imaging, high-content, MEF GFP-LC3; hit rate 0.98% among 190,000; calls only at 10 µM (by protocol); MEF GFP-LC3 puncta imaging; test concentration mostly 10 µM;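 active means percentage of spot-positive cells more than 3 SD above its plate mean, without a fluorescence outlier flag or 80% toxicity; inconclusive means no clear call, values can overlap the other calls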;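 further: spot-positive cell cutoff set from DMSO-treated cells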
bCat nuc transl: modulators of beta-catenin nuclear translocation, primary screen, imaging, HeLa cells, immunofluorescence, high-content | nuclear translocation activity, % at 5 µM | hit rate 0.3% among 190,000 | AID 1665, 2009;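 active means nuclear translocation activity above 50% at 5 µM, with a well cell count of 50 or more; inconclusive means wells under 50 cells across six images, flagged as toxic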;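 further: per-cell ratio of nuclear to cytoplasmic median beta-catenin stain intensity; plate controls were DMSO negative control for no effect and GSK-3 inhibitor IX positive control for full effect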
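Test system: human HeLa cells, endogenous beta-catenin. Times: 24 h compound exposure, 37°C. Measured by: beta-catenin immunofluorescence imaging with DAPI.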
Insulin prom up: insulin promoter activators in MIN6 cells, imaging, high-content screening, mouse beta cells. MIN6 insulin promoter-GFP reporter; hits give high values. z-score at 5 µM. hit rate 0.3% among 190,000. AID 1625, 2009;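 active means z-score above 3 at 5 µM with at least 500 cells counted in the well; inconclusive means wells under 500 cells, flagged as cytotoxic or low count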
Dynein transport: inhibitors of GR-EGFP nuclear translocation, primary screen, dynein cargo transport inhibitor project, imaging, high-content, 3617.4 mouse cells | test concentration mostly 20 µM; stimulated with dexamethasone, 1 µM; hits give low values | z-score, hits read low | hit rate 0.47% among 220,000 | AID 1381, 2008;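 active means plate z-score of nuclear minus cytoplasmic receptor signal below a set negative limit, without overly bright fluorescence or cell loss, cut at about -3.5 in these data, passing the limit was not always enough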;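 further: z-score of nuclear minus cytoplasmic ring GR-EGFP intensity difference per well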
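Buffer or medium: tet-free medium with charcoal-stripped serum / Also added: dexamethasone agonist, 1.0 µM final, for 30 min / Timing: induction 48 h, compound 1 h, agonist 30 min / Measured by: high-content fluorescence imaging after fixation / Read-out: nuclear-to-cytoplasmic GR-EGFP distribution per well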
An asterisk follows results filed as active; i = inactive; ? = inconclusive; nt = no result given; + = active, no number.

SMILES | MT stabilizer | Autophagy HCS | bCat nuc transl | Insulin prom up | Dynein transport
Cc1ccc(CN=C(N)Nc2nc(C)cc(C)n2)cc1 | 12.1* | i | 41.7 | -1.9 | -0.789
COc1ccccc1NC(=O)c1sc2nc(Cc3ccccc3)cc(C(F)(F)F)c2c1N | i | + | -0.5 | 0.13 | 0.479
Cc1ccc(C(=O)CSc2cnc3ccccc3n2)cc1C | 1.7 | i | nt | -0.43 | 0.144
CC1CCN(c2nc3c(c(=O)n(C)c(=O)n3C)n2CCSc2nc3ccccc3s2)CC1 | 3.0 | i | 0.2 | -0.31 | -0.844
CC(Nc1cccc(F)c1)C(=O)Nc1ccc(S(N)(=O)=O)cc1 (centres undefined) | 3.1 | i | -5.4 | -0.15 | -1.38
COc1ccc(C(=O)c2ccc(N(C)C)cc2)c(OC)c1 | 24.4 | i | 95.5* | 0 | -1.19
CC1CCc2sc(C(=O)OCC(=O)NC(C)C)cc2C1 (centres undefined) | 3.0 | i | -1.6 | nt | 0.593
O=C(O)c1ccc(NS(=O)(=O)c2ccc3c(c2)C(=O)c2ccccc2C3=O)cc1 | 1.3 | i | 0.1 | -0.56 | 1.2
Cc1ccc(/C=N/NC(=O)c2csc3c2CCCC3)cc1 | 20.2* | + | 43.1 | 1.11 | 0.139
Cn1cc(Br)c(-c2cccc(NC(=O)CCCC(=O)O)c2)n1 | nt | nt | -1.5 | -0.01 | 0.436
Cc1ccc(S(=O)(=O)N(C)c2ccc(N)cc2)cc1 | 2.2 | i | -3.7 | -0.89 | -0.512
O=c1ccc(Cl)n[nH]1 | nt | nt | 0.4 | 0.1 | -0.909
COc1ccc(C(=O)CSc2nc(C(C)(C)C)nc3ccccc23)cc1 | 1.3 | i | 2.2 | -1.39 | 1.32
Oc1ccccc1CN1CCCN(Cc2ccccc2O)C1 | 3.4 | + | 0.8 | -0.27 | -0.0789
COc1ccc(CNCC(=O)Nc2ccccc2-n2cccc2)cc1 | 33.0* | i | 43.1 | 1.85 | 0.109
COC(=O)c1sc2ccccc2c1-n1cccc1C(=O)C(=O)Nc1ccc(F)cc1 | 2.6 | i | -0.1 | 5.4* | 0.0126
Cc1ccc(-c2cc(C(=O)N3CCCc4ccccc43)c3ccccc3n2)cc1 | 2.4 | i | -1.6 | -0.2 | 0.62
O=C(NC(=S)NCCN1CCOCC1)c1ccc(Cl)cc1Cl | 3.8 | i | 2.4 | -1.37 | 1.42
COc1ccc(/C=N/NC(=O)c2csc(-n3nc(C)cc3C(F)(F)F)n2)cc1 | 29.7* | i | 107.8* | -0.48 | 1.15
CO/N=C\CC(=O)Nc1ccc(Cl)c(Cl)c1 | 25.6* | i | 49.2 | nt | -0.761
COc1ccccc1N/C(N)=N/c1nc(C(F)(F)F)cc(=O)[nH]1 | 2.3 | i | -2.9 | nt | 0.365
CCN(CCn1cccn1)C(=O)CC1C(=O)NCCN1Cc1ccc(OC)c(OC)c1 (centres undefined) | 2.2 | + | 0.4 | -0.49 | 0.0767
COc1ccc(/C=C(\C#N)C(=O)OCC(=O)NC(=O)NCCC(C)C)cc1 | 2.0 | i | -5.2 | nt | 0.181
COc1ccccc1[C@@H]1C(c2cccc(C)c2)=NN(c2ccccc2)[C@H]1C(=O)N1CCOC1=O | 2.5 | i | nt | 0.35 | -0.912
COc1ccc(N(C)S(=O)(=O)c2cccc3cccnc23)c(OC)c1 | 54.8* | i | 56.4* | -0.51 | -0.745
SMILES | MT stabilizer | Autophagy HCS | bCat nuc transl | Insulin prom up | Dynein transport
COCCNC(=O)NC(=O)CSc1nc(C)c(C)c(C)n1 | 1.9 | i | -2.0 | -0.01 | 0.0165
Cn1cccc1/C=N/NC(=O)c1cc(-c2cccs2)nc2ccccc12 | 17.2* | i | 16.8 | 0.54 | -0.139
CN(O)/C=C1\C(=O)Nc2ccccc21 | 2.5 | i | -1.4 | 0 | -0.585
CCOC(=O)c1ccccc1NC(=O)Cn1c(-c2nonc2N)nc2ccccc21 | 6.7 | i | 63.0* | nt | 1.22
COc1ccccc1NC(=S)N(Cc1ccco1)Cc1cc2cc(C)c(C)cc2[nH]c1=O | 7.5 | i | 63.5* | nt | -0.314
O=C(O)c1ccc(Cl)c(S(=O)(=O)NCc2ccco2)c1 | 1.3 | i | 0.7 | nt | -0.746
O=C(CCc1nc(-c2ccccc2F)no1)Nc1ccc(Oc2ccccc2)cc1 | 23.9* | i | -1.7 | -1.24 | -0.246
Cc1ccc(C(=O)NCCCn2ccnc2)cc1[N+](=O)[O-] | 2.4 | i | -1.1 | 5.54* | 1.61
CCc1nnc(NC(=O)C2CCC(CNc3c(N4CCC(C)CC4)c(=O)c3=O)CC2)s1 (centres undefined) | nt | nt | -0.8 | -0.24 | -0.141
CC(=O)c1sc2nc(CSc3nnnn3-c3ccccc3)[nH]c(=O)c2c1C | 1.6 | i | 1.3 | 0.26 | 0.0404
CCOc1ccccc1N=CC1=C(O)CC(c2ccccc2)CC1=O (centres undefined) | 2.2 | i | 0.2 | -1.34 | 1.42
CC(=O)n1cc(Nc2ccccc2C(=O)O)c2ccccc21 | 1.5 | i | -4.4 | 0.04 | -0.467
CC1CCCN(c2nc3c(c(=O)n(C)c(=O)n3C)n2CCSc2nc3ccccc3s2)C1 (centres undefined) | 1.7 | i | -1.7 | 3.19* | 0.986
Cc1cc(C)c2cc3c(N)c(C(=O)N4CCc5ccccc5C4)sc3nc2c1 | 1.1 | i | -1.7 | 1.44 | 0.376
CCOC(=O)Cc1nnc(NC(=O)CSc2nc3ccccc3[nH]2)s1 | nt | nt | -0.7 | -0.67 | -1.09
CCC1CN(C(=O)Nc2ccc(C)cc2)c2cc(C)ccc2O1 (centres undefined) | 1.6 | + | 0.1 | nt | -0.885
COC(=O)c1ccc2c(c1)C(C)(C)C(/C=C/c1ccc(OC)c(OC)c1OC)=[N+]2C | 3.3 | + | -4.2 | ? | -2.99
NC(=O)c1nsc(C(=O)N(CC(=O)NC2CCCC2)c2cnc3ccccc3c2)c1N | nt | nt | 1.1 | -1.06 | -0.5
C#CC(C)(CC)NC(=O)Cn1nnc(-c2cccc(C(F)(F)F)c2)n1 (centres undefined) | 1.0 | i | -0.9 | 0.95 | -0.576
Cc1ccc(-c2cc(N)n(-c3ccccc3)n2)cc1 | 2.2 | i | -1.6 | 5.28* | 0.493
COc1cccc(/C=N/NC(=O)CCn2c3ccccc3c3ccccc32)c1 | 2.6 | i | -0.3 | -0.04 | 0.218
CCOC(=O)c1c(Nc2ccc(Cl)cc2)sc(/C=C2\C=Nc3ccccc32)c1O | 2.3 | + | -1.4 | nt | -1.09
COC(=O)C1=NNC2(C)C(=O)N(c3ccc(C)cc3)C(=O)C12 (centres undefined) | nt | nt | 0.4 | 0.14 | 1.14
Cc1c(CN(C)Cc2cn(C)nc2-c2ccccc2F)[nH]c2ccccc12 | 2.8 | + | 1.2 | -0.15 | -0.357
Cc1ccc(S(=O)(=O)N(C)c2ccc3sc(C)nc3c2)cc1 | 18.1* | i | -2.2 | 0 | -1.12
COc1ccc(Nc2nc(-c3ccc4c(c3)NC(=O)CO4)cs2)cc1 | 3.8 | i | -2.0 | -1.68 | 1.69
COc1ccccc1NC(=O)N1CCC(c2nc3cc(C)c(C)cc3[nH]2)CC1 | 18.1* | + | 40.5 | nt | -0.202
CCn1cc(CN2N=C(C)CC2c2ccccc2)c(C)n1 (centres undefined) | 1.5 | i | 0.4 | -0.04 | 0.611

From PubChem BioAssay
